An excerpt weighted towards active compounds, which were near 2.2% of everything screened.
PABP1 MLLE inh: blocks PAM2 peptide binding to the PABP1 MLLE domain; GST-MLLE / FITC-PAM2 fluorescence polarization; 0.36% of 360,000 active; P11940; inhibition, % at 20 µM; in the data active = inhibition above about 35%, passing the limit was not always enough
IMP-1 inh-1: blocks Pseudomonas aeruginosa IMP-1 metallo-beta-lactamase | purified IMP-1, nitrocefin hydrolysis, epi-absorbance fluorescence | inhibition, % at 5.6 µM | 0.45% of 290,000 active | AID 1556;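 active = inhibition above the mean plus 3 SD of all compounds in the same screening run, cut at about 4.5% in these data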
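System: purified IMP-1; amount: IMP-1 0.2 nM before substrate addition; compound: single dose, 5.6 µM; times: 25 °C, 15 min preincubation, 25 min reaction; signal: Epi-absorbance via hydrolysed-nitrocefin quenching of white-plate fluorescence, 480/530 nm, EDTA stop; benchmarks: DMSO with and without IMP-1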
PABP polyA inh: blocks human PABP binding to poly(A) RNA | P11940 | fluorescence polarization | calls only at 35 µM | 1% of 290,000 active;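 note: calls also rest on retests at 20 µM and on dose response follow-up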
VIM-2 inhibitor: inhibitors of Pseudomonas aeruginosa VIM-2 metallo-beta-lactamase. AID 1527. inhibition, % at 5.6 µM. purified VIM-2, nitrocefin hydrolysis, epi-absorbance fluorescence. 0.89% of 290,000 active;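 active = inhibition above the mean of all tested compounds plus 3 SD, cutoff set per screening run, cut at about 7.5% in these data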;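 note: red hydrolysis product quenches plate fluorescence so inhibitors raise well fluorescence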
eIF4H FP inh: inhibitors of RNA binding by human eIF4H | Q15056 | eIF4H fluorescence polarization binding assay | inhibition, % at 35 µM | 0.94% of 290,000 active;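 note: calls also rest on retests at 20 µM and on dose response follow-up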
IMP-1 inh-2: IMP-1 inhibition, counter-screen for VIM-2 inhibitors. shares compounds with VIM-2 inhibitor. purified IMP-1, nitrocefin hydrolysis, epi-absorbance fluorescence. inhibition, % at 5.6 µM. 1,300 tested, under 10 active. AID 1856
VIM-2 FRET inh: inhibits VIM-2 in FRET assay to exclude epi-absorbance artifacts | shares compounds with VIM-2 inhibitor | purified VIM-2, CCF2 FRET substrate hydrolysis | inhibition, % at 5.6 µM | 23% of 1,300 active | AID 1857;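 active = inhibition above the mean of all tested compounds plus 3 SD, cut at about 19% in these data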
TEM-1 counter: blocks E. coli TEM-1 beta-lactamase in VIM-2 selectivity screen. shares compounds with VIM-2 inhibitor. Purified TEM-1, nitrocefin hydrolysis, epi-absorbance fluorescence. inhibition, % at 5.6 µM. 3% of 1,300 active. AID 1866;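 active = inhibition above that campaign's mean inhibition plus 3 SD, cut at about 0.46% in these data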
Target sequence (P62593 whole entry, looked up): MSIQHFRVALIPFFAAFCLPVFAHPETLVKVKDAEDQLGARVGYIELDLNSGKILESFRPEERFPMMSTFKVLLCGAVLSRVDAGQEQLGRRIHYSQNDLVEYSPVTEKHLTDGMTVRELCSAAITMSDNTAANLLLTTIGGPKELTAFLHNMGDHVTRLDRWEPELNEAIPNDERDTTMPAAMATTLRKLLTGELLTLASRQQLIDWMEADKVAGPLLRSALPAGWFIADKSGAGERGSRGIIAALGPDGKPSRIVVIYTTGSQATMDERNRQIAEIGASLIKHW
VIM-2 inh conf: confirmation of P. aeruginosa VIM-2 metallo-beta-lactamase inhibitors. 96% of 1,300 active. inhibition, % at 5.6 µM. shares compounds with VIM-2 inhibitor. purified VIM-2, nitrocefin hydrolysis, epi-absorbance;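 active = inhibition of the VIM-2 beta-lactamase enzyme above about 11% from the earlier first-round screen, limit read from the data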
A number is an active result; i = inactive; ? = inconclusive; nt = not tested or not shown; + = active, no number. Unless noted, the rule behind the calls is not given here.

SMILES | PABP1 MLLE inh | IMP-1 inh-1 | PABP polyA inh | VIM-2 inhibitor | eIF4H FP inh | IMP-1 inh-2 | VIM-2 FRET inh | TEM-1 counter | VIM-2 inh conf
Cc1ccc(C)c(NC(=O)C(OC(=O)c2cc[n+]([O-])cc2)c2ccccc2)c1 (stereo not drawn) | i | nt | nt | nt | nt | nt | nt | nt | nt
O=[N+]([O-])c1ccccc1/C=C/C=N/n1c(-c2ccccc2F)n[nH]c1=S | i | i | i | 13.5 | i | i | 33.7 | i | 21.2
CCCCN(CC)c1nc(N)c(C#N)c(CC#N)c1C#N | i | i | i | i | i | nt | nt | nt | nt
S=C(Nc1cccnc1)Nc1cccc2cnccc12 | i | i | i | i | ? | nt | nt | nt | nt
OCCNc1ncnc2c1sc1nc(N3CCOCC3)c3c(c12)CCC3 | i | i | i | i | i | nt | nt | nt | nt
CCN(CC)CCNc1ncnc2c1sc1nc(N3CCOCC3)c3c(c12)CCCC3 | i | i | i | 15 | i | i | i | i | 33
COc1ccc(OC)c(NC(=O)C(CCSC)NS(=O)(=O)c2cccs2)c1 (stereo not drawn) | i | i | i | i | i | nt | nt | nt | nt
O=c1oc2cc(OCc3ccc([N+](=O)[O-])cc3)ccc2c2c1CCCC2 | i | i | i | i | i | nt | nt | nt | nt
CC(C)C(=O)Nc1nnc(SCC(=O)NCc2cccs2)s1 | i | i | i | 13.9 | i | i | 41.1 | i | 26.3
Cc1cccc(CCN2C(N(C)C)=NC[C@@H]2C)c1 | i | nt | nt | nt | nt | nt | nt | nt | nt
Cc1c(CC(=O)O)c(=O)oc2c(C)c3occ(-c4ccccc4)c3cc12 | i | i | i | 15.1 | i | i | i | i | 20.8
CSC[C@H](NC(=O)COc1cc2c(c3oc(=O)cc(C)c13)CCC(C)(C)O2)C(=O)O | i | i | i | i | i | nt | nt | nt | nt
c1ccc(N2CCN(c3nc(-c4ccccn4)nc4ccccc34)CC2)cc1 | i | i | i | 42 | i | i | i | i | 64
CCOc1cc(/C=C2\C(=N)N3N=C(CC)SC3=NC2=O)ccc1OCCOc1ccc(NC(C)=O)cc1 | i | i | i | i | i | nt | nt | nt | nt
CCOc1ccc(NC(=O)CN(C)C(=O)C2CC(=O)N(Cc3ccco3)C2)cc1OCC (stereo not drawn) | i | nt | nt | nt | nt | nt | nt | nt | nt
Cc1nn2c(NCCCn3ccnc3)cc(C(C)C)nc2c1-c1ccccc1 | i | i | i | 20 | i | i | i | i | 29
COc1ccc2[nH]c(C(=O)O)c(CCN3C(=O)c4cccc([N+](=O)[O-])c4C3=O)c2c1 | i | i | i | 14.3 | i | i | 79.5 | i | 65.0
C[n+]1cccc(/C=N/Nc2nc(Cl)c(C#N)c(Cl)c2Cl)c1 | i | i | i | 41 | i | i | 32 | i | 57
ClC(Cl)(Cl)c1nc(N/N=C/c2ccncc2)c2ccccc2n1 | i | i | ? | 34 | i | i | i | i | 65
Cc1c(C)c2ccc(OCC(=O)Nc3cccnc3)c(C)c2oc1=O | i | i | i | 12 | i | i | i | i | 21
Cc1cccc(C2c3[nH]c4ccccc4c3CCN2C(=O)c2cc(CC(C)C)[nH]c(=O)n2)n1 (stereo not drawn) | i | i | i | 24.1 | i | i | 57.6 | i | 35.9
O=C(NC(=S)Nc1ccc(S(=O)(=O)N2CCCCCC2)cc1)c1cccs1 | i | i | i | i | i | nt | nt | nt | nt
CCCc1nc2oc3c(NCCN(C)C)ncnc3c2c2c1CCCC2 | i | i | i | i | i | nt | nt | nt | nt
C=CCOc1ccc(C2C(C(=O)c3ccc(C)o3)=C(O)C(=O)N2Cc2cccnc2)cc1 (stereo not drawn) | i | i | i | i | i | nt | nt | nt | nt
COc1ccc2[nH]c3c(c2c1)CCN1C(=O)C(CC(=O)NCCCn2ccnc2)C[C@H](C(=O)N(C(C)C)C(C)C)[C@@]31C (stereo partly drawn) | i | nt | nt | nt | nt | nt | nt | nt | nt
SMILES | PABP1 MLLE inh | IMP-1 inh-1 | PABP polyA inh | VIM-2 inhibitor | eIF4H FP inh | IMP-1 inh-2 | VIM-2 FRET inh | TEM-1 counter | VIM-2 inh conf
CN1CCN(c2ccc(NC(=O)c3ccc(-c4ccc(Cl)cc4)o3)cc2)CC1 | i | i | i | 28 | i | i | i | i | 42
CC(C)CN(C(=O)C1CCC1)c1c(N)n(Cc2ccccc2)c(=O)[nH]c1=O | i | nt | nt | nt | nt | nt | nt | nt | nt
Fc1cccc(Nc2c3c(nc4ccccc24)CCC3)c1 | i | i | i | i | i | nt | nt | nt | nt
Cc1ccc2c(c1)c1nc3ccccc3nc1n2C | i | i | ? | 13.7 | ? | i | i | i | 16.3
Cc1ccc(CN2CCN(C(=O)/C=C/[C@H]3O[C@@H](n4cc(C)c(=O)[nH]c4=O)C[C@@H]3O)CC2)cc1 | i | nt | nt | nt | nt | nt | nt | nt | nt
COc1ccc(C)cc1Nc1cc(C)nc2nc(C)nn12 | i | i | i | 26 | i | i | i | i | 40
OCCC1CN(Cc2cccn2-c2nccs2)CCN1Cc1ccc(F)c(F)c1 (stereo not drawn) | i | i | i | i | i | nt | nt | nt | nt
CCN1CCN(c2nn3c(=O)c4ccccc4nc3c3ccccc23)CC1 | i | i | i | 18 | i | i | i | i | 30
COc1ccc(C2C(C(=O)c3cccs3)=C(O)C(=O)N2c2nnc(C)s2)cc1OC (stereo not drawn) | i | i | ? | 26.9 | ? | i | i | 5.5 | 8.8
COc1ccc(S(=O)(=O)N2CCOC2CNC(=O)C(=O)NCC(C)C)cc1OC (stereo not drawn) | i | i | i | i | i | nt | nt | nt | nt
Nc1ccc(-c2cc(-c3ccc(N)cc3)nc(-c3ccccc3)n2)cc1 | i | i | i | i | i | nt | nt | nt | nt
CCN(CC)CCNc1ncnc2c1sc1nc(N3CCCC3)c3c(c12)CC(C)(C)OC3 | i | i | i | i | i | nt | nt | nt | nt
Cc1ccc(CSc2ccc3nnc(-c4ccccn4)n3n2)cc1 | i | i | i | 21 | i | i | i | i | 34
COc1ccc(-c2n[nH]c(=S)n2-c2ccc3c(c2)OCCO3)cc1OC | i | i | i | 17.8 | i | i | 50.5 | i | 31.1
CCCNC(=O)c1cc(C2CCCCN2C(=O)c2ccc3ccccc3c2)on1 (stereo not drawn) | i | nt | nt | nt | nt | nt | nt | nt | nt
CCOc1cc(/C=N/n2cnnc2)ccc1OC(=O)c1cccc([N+](=O)[O-])c1 | i | i | i | 13 | i | i | i | i | 14
S=C(NC1CCCCC1)N1CCn2cccc2C1c1cccnc1 (stereo not drawn) | i | i | i | i | i | nt | nt | nt | nt
CN(C)c1cccc(C(=O)OCc2cc(=O)oc3cc(O)ccc23)c1 | i | i | + | 31.8 | 87.7 | i | 33.6 | i | 26.5
Cc1ccccc1NS(=O)(=O)c1ccc(OCC(=O)NCc2ccccn2)cc1 | i | i | i | i | i | nt | nt | nt | nt
O=C(Cn1cnc2c(cnn2-c2ccc(Cl)cc2)c1=O)NCCc1ccccc1 | i | i | i | i | i | nt | nt | nt | nt
Cc1nnc2c(N3CCN(CCO)CC3)nc3ccccc3n12 | i | i | i | 12.9 | i | i | i | i | 14.3
O=C(CCOc1ccccc1)Nc1ccc([N+](=O)[O-])cc1 | i | i | i | i | i | nt | nt | nt | nt
Cc1nc2ccc(NC(=O)C3COc4ccccc4O3)cc2s1 (stereo not drawn) | i | i | nt | i | nt | nt | nt | nt | nt
O=C1SC(SCc2ccccc2)=N/C1=C\c1ccco1 | i | i | i | i | i | nt | nt | nt | nt
CCOCCCNC(=O)C1CCCN(S(=O)(=O)c2cccc3nsnc23)C1 (stereo not drawn) | i | i | i | i | i | nt | nt | nt | nt

Assay outcomes from PubChem.
